Results reported in ChEMBL document CHEMBL1137336, “Structure-function correlation of chloroquine and analogues as transgene expression enhancers in nonviral gene delivery” (J Med Chem, 2006).
Active and inactive are the calls of the source. No cut-off for these calls is given here.

Experiments:
HepG2 [1] = assay: Viability of human HepG2 cells at 20 uM; assay type: functional
Method in brief: (§1)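 Cells plated at 5 × 10⁴/well 24 h ahead and rinsed with PBS. CDP/pGL3-CV polyplexes (1 µg DNA, charge ratio 5 +/-) applied in Opti-MEM with compound for 4 h at 37 °C, 5% CO₂, then medium replaced. After another 44 h, lysates assayed for luciferase in duplicate, expressed as RLU/mg protein. Viability taken as total lysate protein by modified Lowry (DC) assay, normalized to cells transfected with naked DNA.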

HepG2 [2] = assay: Transfection of CDP/plasmid pGL3-CV in HepG2 cells at 20 uM after 48 hrs by luciferase assay; assay type: functional, Homo sapiens; method in brief: as §1
HepG2 [3] = assay: Transfection of CDP/plasmid pGL3-CV in HepG2 cells at 100 uM after 48 hrs by luciferase assay; assay type: functional, Homo sapiens; method in brief: as §1
HepG2 [4] = assay: Viability of human HepG2 cells at 100 uM; assay type: functional; method in brief: as §1
Nucleic Acid [5] = assay: Transcription of plasmid pGL3-CV upto 2.5 mM relative to control; assay type: nucleic-acid assay
Nucleic Acid [6] = assay: Exclusion of picogreen dye from plasmid pGL3-CV at 0.5 mM; assay type: nucleic-acid assay
Method in brief: (§2)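 CDP/pGL3-CV polyplexes diluted 2.5× in water, then mixed 1:1 with compound at twice the final concentration. Incubated 5 min at room temperature, then combined with an equal volume of PicoGreen diluted 200× in 10 mM HEPES. Fluorescence read at ex 488/em 535 nm; exclusion taken as loss of dye fluorescence.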

HeLa [7] = assay: Viability of human HeLa cells at 200 uM; assay type: functional; method in brief: as §1
HeLa [8] = assay: Transfection of CDP/plasmid pGL3-CV in HeLa cells at 200 uM after 48 hrs by luciferase assay; assay type: functional, Homo sapiens; method in brief: as §1
Nucleic Acid [9] = assay: Exclusion of picogreen dye from plasmid pGL3-CV at 1 mM; assay type: nucleic-acid assay; method in brief: as §2
HepG2 [10] = assay: Transfection of CDP/plasmid pGL3-CV in HepG2 cells at 150 uM after 48 hrs by luciferase assay; assay type: functional, Homo sapiens; method in brief: as §1
HepG2 [11] = assay: Viability of human HepG2 cells at 150 uM; assay type: functional; method in brief: as §1
HepG2 [12] = assay: Viability of human HepG2 cells at 200 uM; assay type: functional; method in brief: as §1
HepG2 [13] = assay: Transfection of CDP/plasmid pGL3-CV in HepG2 cells at 200 uM after 48 hrs by luciferase assay; assay type: functional, Homo sapiens; method in brief: as §1
Nucleic Acid [14] = assay: Displacement of plasmid pGL3-CV from CDP/plasmid pGL3-CV polyplexes at 20 mM; assay type: nucleic-acid assay
Method in brief: (§3)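 pGL3-CV (2 µg, 0.6 pmol) complexed with CDP (24 µg, 4 nmol), diluted in PBS and held 30 min at 25 °C. Mixed with compound for a further 30 min at 25 °C, then passed through a 100 nm membrane presoaked with matching compound concentration. Free DNA in filtrate measured by DAPI fluorescence (ex 350/em 465 nm). % released = (If−I0)/(It−I0)×100.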

Nucleic Acid [15] = assay: Binding affinity to plasmid pGL3-CV assessed as retardation of movement in gel at 100 uM; assay type: nucleic-acid assay
Method in brief: (§4)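 pGL3-CV plasmid mixed with compound across 0.1-10 mM, each solution held ~10 min, then loading buffer and Borax buffer (0.025 M, pH 8.4) added. Run on 0.5% agarose gel containing ethidium bromide in TAE (40 mM Tris-acetate, 1 mM EDTA). Mobility compared with untreated plasmid.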

HepG2 [16] = assay: Uptake of CDP/plasmid pGL3-CV polyplexes in HepG2 cells after 2 hrs; assay type: ADME, cell-based; settings: human, hepg2, 2 h
HepG2 [17] = assay: Uptake of CDP/plasmid pGL3-CV polyplexes in HepG2 cells after 30 mins; assay type: ADME, cell-based; settings: human, hepg2, 0.5 h
Nucleic Acid [18] = assay: Binding affinity to plasmid pGL3-CV assessed as retardation of movement in gel at 1 mM; assay type: nucleic-acid assay; method in brief: as §4
Nucleic Acid [19] = assay: Displacement of plasmid pGL3-CV from CDP/plasmid pGL3-CV polyplexes at 500 uM; assay type: nucleic-acid assay; method in brief: as §3
HepG2 [20] = assay: Uptake in human HepG2 cells after 4 hrs in presence of CDP/plasmid pGL3-CV polyplexes; assay type: ADME, cell-based; settings: hepg2, 4 h
Method in brief: (§5)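 HepG2 cells (2 × 10⁶) incubated at 37 °C in Opti-MEM (pH 7.4) with 100 µM compound, with or without CDP/pDNA (20 nmol/3 pmol). At set times, washed with cold PBS with and then without compound, lysed, and diluted in 0.1 N NaOH. Fluorescence read at ex 360/em 465 nm, converted by standard curve, and cellular concentration calculated assuming a cell volume of 3 × 10⁻⁶ µL.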

HepG2 [21] = assay: Uptake in human HepG2 cells at 100 uM after 4 hrs; assay type: ADME, cell-based; settings: hepg2, 4 h; method in brief: as §5
Nucleic Acid [22] = assay: Displacement of plasmid pGL3-CV from CDP/plasmid pGL3-CV polyplexes at 2.5 mM; assay type: nucleic-acid assay; method in brief: as §3
Nucleic Acid [23] = assay: Displacement of plasmid pGL3-CV from CDP/plasmid pGL3-CV polyplexes at 5 to 20 mM; assay type: nucleic-acid assay; method in brief: as §3
Nucleic Acid [24] = assay: Binding affinity to plasmid pGL3-CV assessed as retardation of movement in gel at 10 mM; assay type: nucleic-acid assay; method in brief: as §4
Nucleic Acid [25] = assay: Exclusion of picogreen dye from plasmid pGL3-CV at 4 mM; assay type: nucleic-acid assay; method in brief: as §2
HepG2 [26] = assay: Uptake in human HepG2 cells at 100 uM after 30 mins; assay type: ADME, cell-based; settings: hepg2, 0.5 h; method in brief: as §5

`CCN(CC)CCCC(C)Nc1c2ccc(Cl)cc2nc2ccc(OC)cc12` (configuration not stated) [QUINACRINE] gave an Activity (HepG2 [1]) of 57% and an Activity (HepG2 [2]) of 25000000 RLU/mg.

Work on `NCCCN1CCN(CCCNc2ccnc3cc(Cl)ccc23)CC1` yielded an Activity (HepG2 [3]) of 20000000 RLU/mg, an Activity (HepG2 [4]) of 74% and an Activity (Nucleic Acid [5]) of 75%.

Work on `CCN(CC)CCOc1ccnc2cc(Cl)ccc12` yielded an Activity (Nucleic Acid [6]) of 17%, an Activity (HeLa [7]) of 92% and an Activity (HeLa [8]) of 230000 RLU/mg. It also gave an Activity (Nucleic Acid [9]) of 17% and an Activity (Nucleic Acid [5]) of 75%.

In the case of `CC(Nc1ccnc2cc(Cl)ccc12)C(=O)O` (configuration not stated), the Activity (HepG2 [10]) is reported as 4300000 RLU/mg, the Activity (HepG2 [11]) is reported as 84% and the Activity (Nucleic Acid [5]) is reported as 75%.

`CC(C)NCCNCCNc1ccnc2cc(Cl)ccc12` was tested, and the Activity (HepG2 [12]) was 74%, the Activity (HepG2 [13]) was 22000000 RLU/mg and the Activity (Nucleic Acid [5]) was 75%.

Compound `CCN(CC)CCCC(C)Nc1ccnc2cc(Cl)ccc12` (configuration not stated) [CHLOROQUINE] has an Activity (Nucleic Acid [6]) of 23%, an Activity (HeLa [7]) of 82% and an Activity (Nucleic Acid [14]) of 50%. For the same compound, the Activity (Nucleic Acid [15]) was “inactive”, the Activity (HeLa [8]) was 4300000 RLU/mg and the Activity (HepG2 [16]) was 67.7%. For the same compound, the Activity (HepG2 [12]) was 60%, the Activity (HepG2 [17]) was 11.9% and the Activity (Nucleic Acid [18]) was “inactive”. The Activity (Nucleic Acid [19]) was 10%, the Activity (HepG2 [13]) was 16000000 RLU/mg and the Drug uptake (HepG2 [20]) was 13 mM. The Drug uptake (HepG2 [21]) was 12 mM, the Activity (Nucleic Acid [9]) was 23% and the Activity (Nucleic Acid [5]) was 75%.

`CC(C)CCCC(C)Nc1ccnc2cc(Cl)ccc12` (configuration not stated) gave an Activity (HepG2 [10]) of 4700000 RLU/mg, an Activity (HepG2 [11]) of 89% and an Activity (Nucleic Acid [5]) of 75%.

In the case of `CN(C)CCNc1ccnc2cc(Cl)ccc12`, the Activity (HepG2 [10]) is reported as 25000000 RLU/mg, the Activity (HepG2 [11]) is reported as 64% and the Activity (Nucleic Acid [5]) is reported as 75%.

For `CCN(CC)CCCC(C)Nc1ccnc2ccccc12` (configuration not stated), the Activity (Nucleic Acid [22]) was < 3%, the Activity (HepG2 [16]) was 75.5% and the Activity (HepG2 [12]) was 100%. It also gave an Activity (HepG2 [17]) of 18.8%, an Activity (HepG2 [13]) of 2700000 RLU/mg and a Drug uptake (HepG2 [20]) of 2 mM. The Activity (Nucleic Acid [23]) was 10% and the Activity (Nucleic Acid [5]) was 75%.

With `NCCN(CCN)CCNc1ccnc2cc(Cl)ccc12` the Activity (HepG2 [10]) was 25000000 RLU/mg, the Activity (HepG2 [11]) was 83% and the Activity (Nucleic Acid [5]) was 75%.

With `CCN(CC)CCCC(C)Nc1ccncc1` (configuration not stated) the Activity (HeLa [7]) was 101%, the Activity (HeLa [8]) was 82000 RLU/mg and the Activity (HepG2 [16]) was 76.2%. For the same compound, the Activity (HepG2 [12]) was 85%, the Activity (HepG2 [17]) was 12.8% and the Activity (HepG2 [13]) was 6400000 RLU/mg.

Compound `CCN(CC)CCCC(C)Nc1ccnc2cc(C(F)(F)F)ccc12` (configuration not stated) has an Activity (Nucleic Acid [6]) of 30%, an Activity (HeLa [7]) of 83% and an Activity (Nucleic Acid [14]) of 70%. The Activity (HeLa [8]) was 6700000 RLU/mg, the Activity (HepG2 [12]) was 61% and the Activity (Nucleic Acid [24]) was “Active”. The Activity (Nucleic Acid [25]) was 100%, the Drug uptake (HepG2 [26]) was 11 mM and the Activity (Nucleic Acid [19]) was 40%. For the same compound, the Activity (HepG2 [13]) was 170000000 RLU/mg, the Drug uptake (HepG2 [20]) was 13 mM and the Activity (Nucleic Acid [9]) was 30%. For the same compound, the Activity (Nucleic Acid [5]) was 75%.
